Measured values taken from ChEMBL document CHEMBL1124180, “Asymmetric synthesis and properties of the enantiomers of the antibacterial agent 7-(3-aminopyrrolidin-1-yl)-1-(2,4-difluorophenyl)-1,4-dihydro-6- fluoro-4-oxo-1,8-naphthyridine-3-carboxylic acid hydrochloride” (J Med Chem, 1988).

Tests used:
Enterococcus faecium = test: In vitro activity against Enterococcus faecium (ATCC 8043).; type: functional
How it was run: (§1)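 MIC determined by agar dilution on brain-heart infusion agar under aerobic conditions.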

Pseudomonas aeruginosa [1] = test: In vitro activity against Pseudomonas aeruginosa (A5007).; type: functional; how it was run: as §1
Mus musculus [2] = test: In vivo activity against Pseudomonas aeruginosa A5007 (100X LD50), administered sc( each compound tested at 3 doses with 10 animals); type: functional
How it was run: (§2)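 Mice were challenged intraperitoneally with the organism. The compound was given subcutaneously as a total dose split into equal portions at 1 and 5 h post-infection. Three doses were used, with 10 animals per dose.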

Pseudomonas aeruginosa [3] = test: In vitro activity against Pseudomonas aeruginosa (BMH10); type: functional; how it was run: as §1
[4] = Solubility in aqueous media 0.15Nacetate, pH 6.1; type: physicochemical; details: 0.15 N acetate, read-out: S
[5] = Solubility in aqueous media urine, pH 5.7; type: physicochemical; details: read-out: S
Escherichia coli [6] = test: In vitro activity against Escherichia coli Juhl; type: functional
How it was run: (§3)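 MIC for aerobic bacteria, measured on brain-heart infusion agar.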

Burkholderia cepacia = test: In vitro activity against Pseudomonas cepacia (296I); type: functional; how it was run: as §1
Mus musculus [7] = test: In vivo activity against Escherichia coli Juhl(100X LD50), when administered sc( each compound tested at 3 doses with 10 animals); type: functional; how it was run: as §2
Mus musculus [8] = test: In vivo activity against Escherichia coli Juhl(100X LD50), when administered po( each compound tested at 3 doses with 10 animals); type: functional
How it was run: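 Mice were challenged intraperitoneally with the organism. The compound was given orally as a total dose split into equal portions at 1 and 5 h post-infection. Three doses were used, with 10 animals per dose.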

[9] = Solubility in aqueous media 0.15 N phosphate, pH 5.6; type: physicochemical; details: read-out: S
Pseudomonas aeruginosa [10] = test: In vitro activity against Pseudomonas aeruginosa (K799/WT).; type: functional; how it was run: as §1
Acinetobacter sp. = test: In vitro activity against Acinetobacter sp.(CMX 669).; type: functional; how it was run: as §1
Staphylococcus aureus [11] = test: In vitro activity against Staphylococcus aureus(45); type: functional; how it was run: as §1
Klebsiella pneumoniae = test: In vitro activity against Klebsiella pneumoniae (ATCC 8045).; type: functional; how it was run: as §1
Streptococcus pyogenes [12] = test: In vitro activity against Streptococcus pyogenes (2548 INDUC).; type: functional; how it was run: as §1
Streptococcus pyogenes [13] = test: In vitro activity against Streptococcus pyogenes(930 CONST).; type: functional; how it was run: as §1
Staphylococcus aureus [14] = test: In vitro activity against Staphylococcus aureus(ATCC 6538P); type: functional; how it was run: as §1
Streptococcus agalactiae = test: In vitro activity against Streptococcus agalactiae (CMX 508).; type: functional; how it was run: as §1
Providencia stuartii = test: In vitro activity against Providencia stuartii (CMX 640); type: functional; how it was run: as §1
[15] = Solubility in aqueous media 0.15 N sulfate, pH 5.4; type: physicochemical; details: read-out: S
Staphylococcus aureus [16] = test: In vitro activity against Staphylococcus aureus(45 RAR2); type: functional; how it was run: as §1
Mus musculus [17] = test: In vivo activity against Pseudomonas aeruginosa A5007 (100X LD50), administered sc ( each compound tested at 3 doses with 10 animals); type: functional; how it was run: as §2
Escherichia coli [18] = test: In vitro activity against Escherichia coli (H560); type: functional; how it was run: as §3
Escherichia coli [19] = test: In vitro activity against Escherichia coli (SS).; type: functional; how it was run: as §3
[20] = Solubility in aqueous media urine, pH 7.0; type: physicochemical; details: read-out: S
Staphylococcus aureus [21] = test: In vitro activity against Staphylococcus aureus(CMX 686B); type: functional; how it was run: as §1
Klebsiella aerogenes = test: In vitro activity againsT Enterobacter aerogenes (ATCC 13048).; type: functional; how it was run: as §1
Streptococcus equinus = test: In vitro activity against Streptococcus bovis (A5169).; type: functional; how it was run: as §1
[22] = Solubility in aqueous media urine, pH 5.1; type: physicochemical; details: read-out: S
[23] = Solubility in aqueous media 0.1 N chloride, pH 6.5; type: physicochemical; details: read-out: S
Escherichia coli [24] = test: In vitro activity against Escherichia coli (DC-2); type: functional; how it was run: as §3
Staphylococcus aureus [25] = test: In vitro activity against Staphylococcus aureus(CMX 503A); type: functional; how it was run: as §1
[26] = Solubility in aqueous media Ringer's buffer,pH7.4; type: physicochemical; details: pH 7.4
[27] = Solubility in aqueous media urine, pH 6.3; type: physicochemical; details: read-out: S
Micrococcus luteus [28] = test: In vitro activity against Micrococcus luteus (ATCC 9341); type: functional; how it was run: as §1
Streptococcus pyogenes [29] = test: In vitro activity against Streptococcus pyogenes (EES61); type: functional; how it was run: as §1
[30] = test system: Staphylococcus epidermidis; test: In vitro activity against Staphylococcus epidermidis (3519); type: functional; how it was run: as §1
Staphylococcus aureus [31] = test: In vitro activity against Staphylococcus aureus(CMX 553); type: functional; how it was run: as §1
Escherichia coli [32] = test: In vitro activity against Escherichia coli (KNK437); type: functional; how it was run: as §3
Micrococcus luteus [33] = test: In vitro activity against Micrococcus luteus (ATCC 4698); type: functional; how it was run: as §1
Staphylococcus aureus [34] = test: In vitro activity against Staphylococcus aureus (A5177); type: functional; how it was run: as §1

SMILES: Cl.NC1CCN(c2nc3c(cc2F)c(=O)c(C(=O)O)cn3-c2ccc(F)cc2F)C1 (configuration not stated)
- MIC (Enterococcus faecium): 0.2 µg/mL
- MIC (Pseudomonas aeruginosa [1]): 0.2 µg/mL
- ED50 (Mus musculus [2]): > 25 mg/kg
- MIC (Pseudomonas aeruginosa [3]): 0.1 µg/mL
- solubility [4]: 1.7 µg/mL
- solubility [5]: 16.3 µg/mL
- MIC (Escherichia coli [6]): 0.02 µg/mL
- MIC (Burkholderia cepacia): 6.2 µg/mL
- ED50 (Mus musculus [7]): 0.2 mg/kg
- ED50 (Mus musculus [8]): 1.2 mg/kg
- solubility [9]: 1.8 µg/mL
- MIC (Pseudomonas aeruginosa [10]): 0.1 µg/mL
- MIC (Acinetobacter sp.): 0.05 µg/mL
- MIC (Staphylococcus aureus [11]): 0.1 µg/mL
- MIC (Klebsiella pneumoniae): 0.02 µg/mL
- MIC (Streptococcus pyogenes [12]): 0.2 µg/mL
- MIC (Streptococcus pyogenes [13]): 0.2 µg/mL
- MIC (Staphylococcus aureus [14]): 0.02 µg/mL
- MIC (Streptococcus agalactiae): 0.39 µg/mL
- MIC (Providencia stuartii): 1.56 µg/mL
- solubility [15]: 6.5 µg/mL
- MIC (Staphylococcus aureus [16]): 0.1 µg/mL
- ED50 (Mus musculus [17]): 0.4 mg/kg
- MIC (Escherichia coli [18]): 0.02 µg/mL
- MIC (Escherichia coli [19]): 0.01 µg/mL
- solubility [20]: 12.2 µg/mL
- MIC (Staphylococcus aureus [21]): 0.05 µg/mL
- MIC (Klebsiella aerogenes): 0.1 µg/mL
- MIC (Streptococcus equinus): 0.2 µg/mL
- solubility [22]: 23.5 µg/mL
- solubility [23]: 1.2 µg/mL
- MIC (Escherichia coli [24]): 0.2 µg/mL
- MIC (Staphylococcus aureus [25]): 0.05 µg/mL
- solubility [26]: 8 µg/mL
- solubility [27]: 12.7 µg/mL
- MIC (Micrococcus luteus [28]): 1.56 µg/mL
- MIC (Streptococcus pyogenes [29]): 0.2 µg/mL
- MIC [30]: 0.05 µg/mL
- MIC (Staphylococcus aureus [31]): 0.05 µg/mL
- MIC (Escherichia coli [32]): 0.02 µg/mL
- MIC (Micrococcus luteus [33]): 0.78 µg/mL
- MIC (Staphylococcus aureus [34]): 0.05 µg/mL
